This is an account of results in ChEMBL document CHEMBL3822384, “2-(3-Methoxyphenyl)quinazoline Derivatives: A New Class of Direct Constitutive Androstane Receptor (CAR) Agonists” (J Med Chem, 2016).

Type in all cases: cell-based
The target of one data set is T1, AHR (Homo sapiens, UniProt P35869).
T1 sequence (P35869 whole entry): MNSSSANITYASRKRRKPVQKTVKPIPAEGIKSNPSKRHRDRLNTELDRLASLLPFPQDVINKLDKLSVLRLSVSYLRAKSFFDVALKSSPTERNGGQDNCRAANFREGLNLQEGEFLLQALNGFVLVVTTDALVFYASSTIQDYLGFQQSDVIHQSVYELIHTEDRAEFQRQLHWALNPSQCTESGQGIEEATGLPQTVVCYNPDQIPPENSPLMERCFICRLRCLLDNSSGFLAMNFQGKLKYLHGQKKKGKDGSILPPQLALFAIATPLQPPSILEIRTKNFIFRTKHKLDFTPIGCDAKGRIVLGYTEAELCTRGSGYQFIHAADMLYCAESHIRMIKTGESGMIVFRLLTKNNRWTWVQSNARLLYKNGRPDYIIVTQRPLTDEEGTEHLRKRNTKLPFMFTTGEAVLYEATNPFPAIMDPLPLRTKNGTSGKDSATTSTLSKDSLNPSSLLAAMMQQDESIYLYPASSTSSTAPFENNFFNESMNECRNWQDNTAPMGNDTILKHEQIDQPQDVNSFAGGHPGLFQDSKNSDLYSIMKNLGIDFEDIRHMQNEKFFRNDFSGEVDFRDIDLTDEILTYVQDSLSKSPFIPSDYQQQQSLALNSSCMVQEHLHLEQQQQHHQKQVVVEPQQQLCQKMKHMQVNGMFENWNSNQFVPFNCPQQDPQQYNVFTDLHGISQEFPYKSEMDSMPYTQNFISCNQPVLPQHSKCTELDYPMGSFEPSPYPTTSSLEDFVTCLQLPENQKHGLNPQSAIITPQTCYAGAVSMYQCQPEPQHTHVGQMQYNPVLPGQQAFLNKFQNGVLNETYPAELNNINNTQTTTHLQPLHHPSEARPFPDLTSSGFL
As to the kind of experiment: (§1) Agonist activity at AHR expressed in human HepG2 cells after 24 hrs by pXRE-luciferase reporter gene assay. Particulars: human, HepG2 cells expressing AHR; read-out: Imax. (In general: A reporter such as luciferase makes a cellular process visible.)

The target of data set [1] is T2, Aryl hydrocarbon receptor (Homo sapiens, UniProt P35869).
T2 sequence (P35869 whole entry): T1 sequence (P35869 whole entry)
Described as §1.

The target of data set [2] is T3, Nuclear receptor subfamily 1 group I member 3 (Homo sapiens, UniProt Q14994).
T3 sequence (Q14994 whole entry): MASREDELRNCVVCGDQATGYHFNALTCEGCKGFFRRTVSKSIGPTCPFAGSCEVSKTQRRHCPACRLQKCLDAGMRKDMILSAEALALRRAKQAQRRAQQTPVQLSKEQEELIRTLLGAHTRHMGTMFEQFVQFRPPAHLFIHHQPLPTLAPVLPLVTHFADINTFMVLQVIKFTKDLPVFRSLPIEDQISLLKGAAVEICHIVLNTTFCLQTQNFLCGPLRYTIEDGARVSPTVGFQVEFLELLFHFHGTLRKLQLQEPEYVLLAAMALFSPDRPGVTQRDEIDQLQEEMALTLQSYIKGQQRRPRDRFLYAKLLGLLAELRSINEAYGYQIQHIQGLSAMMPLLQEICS
Put plainly: Agonist activity at CAR expressed in human HepG2 cells at 1 to 20 uM after 48 hrs by p(ER6)3-luciferase reporter gene assay. As to conditions: hepg2, 48 h; call rule not given here. An outline of the steps: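 HepG2 cells transiently co-transfected with p(ER6)3-luc reporter, wild-type CAR expression vector and pRL-TK normalization plasmid; after 24 h stabilization, treated with compounds or vehicle (DMSO 0.1%, v/v) for 48 h. Firefly and Renilla luciferase read; fold change versus vehicle (set to 1), means ± SD of triplicates from a representative experiment.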

The next data set relates to HepG2. Put plainly: Cytotoxicity against human HepG2 cells assessed as cell viability after 24 hrs by MTS assay. Particulars: hepg2, 24 h.
Data set [3] has as its target T3, Nuclear receptor subfamily 1 group I member 3. As to the kind of experiment: Agonist activity at human CAR expressed in human HepG2 cells assessed as upregulation of CYP2B6 mRNA expression at 1 uM after 24 hrs by qRT-PCR method. Particulars: hepg2, 24 h.

Molecules are shown by their SMILES.

Take `Cc1ccc2cc3c(ccc4ccccc43)c3c2c1CC3` [3-METHYLCHOLANTHRENE]: at AHR, the Emax at 24 h was found to be 119%. Besides, in data set [1], the EC50 – broadly, the midpoint of the concentration-response curve – was 490 nM.
With `Clc1cc2c(cc1Cl)Oc1cc(Cl)c(Cl)cc1O2` [2,3,7,8-TETRACHLORODIBENZO-P-DIOXIN], at AHR, the Emax at 24 h was 59%.
Regarding `COc1cccc(-c2nc(O)c3ccccc3n2)c1`, in data set [2], the outcome was Active.
Consider `Clc1ccc(-c2nc3sccn3c2/C=N/OCc2ccc(Cl)c(Cl)c2)cc1`, for which the figures for the Activity result (in the data set on HepG2; in data set [2]; in data set [3]) were “Non-toxic”, “Active” and “Active”, respectively.
